The source made the active and inactive calls. The rule behind the calls is not given here.
Key:
Rattus norvegicus = test: Inhibition of acid secretion was determined by the compound administered subcutaneously in rats; format: functional; settings: sc
Method in brief: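 Pylorus-ligated (Shay) rats: female Upjohn or Charles River rats fasted 24 h, water withheld the last 18 h. Compound given once sc. Pylorus ligated under ether, then 10 mL saline sc. Gastric juice acidity titrated with 0.1 M NaOH as output (mequiv/2 or 3 h). Usually 12 controls and 5-6 rats per dose.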

Oryctolagus cuniculus [1] = species on record: Oryctolagus cuniculus; test: Antisecretory effect in isolated rabbit gastric glands as measured by aminopyrine uptake; format: functional, Stomach
Method in brief: (§1)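 Gastric glands from male New Zealand rabbits (1.5-2.0 kg), isolated by collagenase digestion at 37 °C, pH 7.4. Incubated with compound 45 min at 37 °C with vigorous shaking. Pellet and supernatant radioactivity counted by liquid scintillation. ID50 from at least six doses, duplicate at each dose.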

[2] = biological target: T1, Potassium-transporting ATPase (Rattus norvegicus) (UniProt P09626+P18598); test: Inhibition of isolated rat H+/K+ ATPase.; format: protein-complex assay
Method in brief: (§2)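 Male Sprague-Dawley rats (~230 g), fasted 16 h without food or water in restraining cages. Compound in 1 mL isotonic saline with 25% ethanol, given sc or by gavage. Killed 3 h later. Fundic mucosa pooled from four rats per treatment, homogenized, microsomes isolated at 170000g. K+-stimulated ATPase assayed as for hog enzyme. ED50 from at least five doses, each in triplicate.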

Oryctolagus cuniculus [3] = species on record: Oryctolagus cuniculus; test: Antisecretory effect in isolated rabbit gastric glands as measured by aminopyrine uptake; Inactive, 1E-4M concentration; format: functional; settings: Stomach; method in brief: as §1
[4] = biological target: Potassium-transporting ATPase (Sus scrofa, UniProt P19156); test: (§3) Activity was evaluated by measuring the inhibition of isolated hog H+/K+ ATPase; format: protein-complex assay
Sequence of Potassium-transporting ATPase (P18434 whole entry): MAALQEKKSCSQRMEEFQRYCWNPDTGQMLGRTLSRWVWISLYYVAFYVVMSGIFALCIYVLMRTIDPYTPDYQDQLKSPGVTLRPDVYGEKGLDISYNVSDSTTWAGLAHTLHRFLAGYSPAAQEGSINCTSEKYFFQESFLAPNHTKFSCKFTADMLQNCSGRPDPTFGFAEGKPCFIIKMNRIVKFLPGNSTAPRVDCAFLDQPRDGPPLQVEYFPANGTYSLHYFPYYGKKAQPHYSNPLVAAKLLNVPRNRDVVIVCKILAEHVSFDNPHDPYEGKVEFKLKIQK
Sequence of Potassium-transporting ATPase (P19156 whole entry): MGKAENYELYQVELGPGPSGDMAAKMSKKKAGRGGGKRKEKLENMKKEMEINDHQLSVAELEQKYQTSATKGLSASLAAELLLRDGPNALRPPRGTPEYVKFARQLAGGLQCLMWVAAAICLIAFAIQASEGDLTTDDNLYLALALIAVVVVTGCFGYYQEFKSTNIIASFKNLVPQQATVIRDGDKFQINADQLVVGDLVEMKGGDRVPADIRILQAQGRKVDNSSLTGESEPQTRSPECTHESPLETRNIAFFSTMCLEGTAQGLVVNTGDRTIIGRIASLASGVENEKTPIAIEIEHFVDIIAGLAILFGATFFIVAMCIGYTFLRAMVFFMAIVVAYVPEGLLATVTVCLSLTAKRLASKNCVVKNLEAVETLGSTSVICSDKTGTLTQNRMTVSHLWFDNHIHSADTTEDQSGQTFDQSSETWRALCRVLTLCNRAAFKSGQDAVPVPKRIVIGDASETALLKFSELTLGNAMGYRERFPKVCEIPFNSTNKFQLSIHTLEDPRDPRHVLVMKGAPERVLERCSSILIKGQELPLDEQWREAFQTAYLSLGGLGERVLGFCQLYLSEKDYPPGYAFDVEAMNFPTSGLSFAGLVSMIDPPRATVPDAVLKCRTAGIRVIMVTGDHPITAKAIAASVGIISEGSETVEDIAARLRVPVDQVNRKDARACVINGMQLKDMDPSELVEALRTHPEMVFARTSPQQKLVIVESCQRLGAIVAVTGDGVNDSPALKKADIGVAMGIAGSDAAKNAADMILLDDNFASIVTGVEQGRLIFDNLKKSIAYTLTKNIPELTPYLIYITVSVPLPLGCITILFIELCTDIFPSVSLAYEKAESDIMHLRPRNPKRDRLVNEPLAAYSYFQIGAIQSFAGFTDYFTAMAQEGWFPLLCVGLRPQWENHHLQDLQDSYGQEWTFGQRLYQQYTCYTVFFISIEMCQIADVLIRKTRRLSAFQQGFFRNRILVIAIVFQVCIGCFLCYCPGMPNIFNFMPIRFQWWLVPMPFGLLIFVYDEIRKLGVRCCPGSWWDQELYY
Method in brief: (§4)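 Hog fundic mucosa microsomes. Vesicles (30 μg) preincubated with compound at 37 °C in 40 mM Tris-acetate pH 7.4, 7 mM NH4Cl, with or without KCl. Reaction started with 2 mM ATP (final), run 10 min at 37 °C, stopped with cold TCA plus charcoal. Released inorganic phosphate measured colorimetrically. IC50 from dose-response, mean of triplicates.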

[5] = biological target: T1, Potassium-transporting ATPase (Rattus norvegicus); test: Activity was evaluated by measuring the inhibition of isolated rat H+/K+ ATPase at 10 mg/kg; format: organism-based; design: dose 10 mg/kg; method in brief: as §2
[6] = biological target: T1, Potassium-transporting ATPase (Rattus norvegicus); test: Inhibition of isolated rat H+/K+ ATPase at 10 mg/kg; Inactive; format: functional, organism-based; design: dose 10 mg/kg; method in brief: as §2
[7] = biological target: T1, Potassium-transporting ATPase (Rattus norvegicus); test: Inhibitory activity was evaluated by measuring the inhibition of isolated rat H+/K+ ATPase at a concentration of 10 mg/kg; format: organism-based; design: dose 10 mg/kg; method in brief: as §2
[8] = biological target: T1, Potassium-transporting ATPase (Rattus norvegicus); test: Activity administered subcutaneously was evaluated by measuring the inhibition of isolated rat H+/K+ ATPase; format: protein-complex assay; method in brief: as §2
Oryctolagus cuniculus [9] = species on record: Oryctolagus cuniculus; test: Antisecretory effect in isolated rabbit gastric glands as measured by aminopyrine uptake; no effect, 1E-4M concentration; format: functional; settings: Stomach; method in brief: as §1
[10] = biological target: T2, Potassium-transporting ATPase (Sus scrofa) (UniProt P18434+P19156); test: as §3; format: protein-complex assay; settings: concentration not given here; method in brief: as §4
[11] = biological target: T1, Potassium-transporting ATPase (Rattus norvegicus); test: Activity was evaluated by measuring the inhibition of isolated rat H+/K+ ATPase; no effect, 10 mg/kg sc
[12] = biological target: T2, Potassium-transporting ATPase (Sus scrofa); test: Activity was evaluated by measuring the inhibition of isolated hog H+/K+ ATPase at concentration of 5E-4; format: protein-complex assay; method in brief: as §4

Row | SMILES | ID50 (Oryctolagus cuniculus [1]) [M] | ED50 [2] [mg/kg] | IC50 [4] [µM] | also measured
1 | COc1ccc2[nH]c([S+]([O-])Cc3ncc(C)c(OC)c3C)nc2c1 (stereo not given) [OMEPRAZOLE] | 2e-07 | 1 |  | ED50 (Rattus norvegicus): < 1 mg/kg
2 | [O-][S+](Cc1ccccn1)c1nc2ccccc2n1CCN1CCOCC1 (stereo not given) |  |  |  | ID50 (Oryctolagus cuniculus [3]): inactive
3 | CCSc1ccnc(C[S+]([O-])c2nc3ccccc3n2C(=O)OC(C)C)c1C (stereo not given) | 1.5e-05 | 10 |  | 
4 | CCOC(=O)n1c([S+]([O-])Cc2nccc(SCC)c2C)nc2ccccc21 (stereo not given) | 2e-06 |  | 20 | inhibition [5]: 61%
5 | COC(=O)CCC(=O)OCn1c([S+]([O-])Cc2ccccn2)nc2ccccc21 (stereo not given) | 2e-05 | 7 |  | 
6 | CCSc1ccnc(C[S+]([O-])c2nc3ccccc3n2C(C)OC(C)=O)c1C (stereo in doubt; 19b) |  | 2 |  | 
7 | CC(OC(=O)C(C)(C)C)n1c([S+]([O-])Cc2ccccn2)nc2ccccc21 (stereo in doubt; 30b) [listing 1 of 2 here] | 2e-05 |  |  | 
8 | CCOCCn1c([S+]([O-])Cc2nccc(SCC)c2C)nc2ccccc21 (stereo not given) | 2e-06 |  | 1000 | ED50 [6]: inactive
9 | CCSc1ccnc(C[S+]([O-])c2nc3ccccc3[nH]2)c1C (stereo not given) [DISUPRAZOLE] | 1e-07 | 1 | 20 | ED50 (Rattus norvegicus): < 1 mg/kg
10 | CC(OC(=O)c1ccccc1)n1c([S+]([O-])Cc2ccccn2)nc2ccccc21 (stereo in doubt; 29a) [listing 1 of 2 here] |  |  |  | inhibition [7]: 27%
11 | CC(C)COC(=O)OCn1c([S+]([O-])Cc2ccccn2)nc2ccccc21 (stereo not given) | 2e-05 | 6 |  | 
12 | CC(=O)OCn1c([S+]([O-])Cc2ccccn2)nc2ccccc21 (stereo not given) | 0.0001 |  | 8 | ED50 [8]: 5 mg/kg
13 | [O-][N+]1(Cn2c(SCc3ccccn3)nc3ccccc32)CCOCC1 |  |  |  | ID50 (Oryctolagus cuniculus [3]): inactive; ED50 [6]: inactive
14 | COc1c(C)cnc(C[S+]([O-])c2nc3ccccc3n2C(C)OC(C)=O)c1C (stereo not given) | 4e-07 | < 1 | 1500 | 
15 | COc1c(C)cnc(C[S+]([O-])c2nc3ccccc3[nH]2)c1C (stereo not given) | 2e-07 |  | 20 | 
16 | CCSc1ccnc(C[S+]([O-])c2nc3ccccc3n2COCCOC)c1C (stereo not given) | 1e-05 |  |  | ED50 [6]: inactive
17 | CC(OC(=O)c1ccccc1)n1c([S+]([O-])Cc2ccccn2)nc2ccccc21 (stereo in doubt; 29b) |  |  |  | ID50 (Oryctolagus cuniculus [9]): inactive; inhibition [7]: 35%
18 | CCCCCCCC(=O)OCn1c([S+]([O-])Cc2ccccn2)nc2ccccc21 (stereo not given) | 2e-05 | 9 |  | 
19 | CCSc1ccnc(C[S+]([O-])c2nc3ccccc3n2C(=O)OCC(C)C)c1C (stereo not given) | 4e-06 | 5 | 5 | 
20 | CCSc1ccnc(C[S+]([O-])c2nc3ccccc3n2CSc2ccccc2)c1C (stereo not given) | 8e-06 |  | > 1000 | ED50 [6]: inactive
21 | C=COC(=O)n1c([S+]([O-])Cc2nccc(SCC)c2C)nc2ccccc21 (stereo not given) | 1.5e-06 | 10 | 30 | 
22 | CCSc1ccnc(C[S+]([O-])c2nc3ccccc3n2CCN2CCCCC2)c1C (stereo not given) | 2e-05 |  | 30 | ED50 [6]: inactive
23 | c1ccc(CSc2nc3ccccc3n2CCN2CCOCC2)nc1 |  |  |  | ID50 (Oryctolagus cuniculus [3]): inactive; ED50 [6]: inactive
24 | CCOC(C)n1c([S+]([O-])Cc2nccc(SCC)c2C)nc2ccccc21 (stereo not given) | 5e-07 | 1.5 | 200 | 

Row | SMILES | ID50 (Oryctolagus cuniculus [1]) [M] | ED50 [2] [mg/kg] | IC50 [4] [µM] | also measured
25 | CC(C)C(=O)OCn1c([S+]([O-])Cc2ccccn2)nc2ccccc21 (stereo not given) | 3e-05 | 4 |  | 
26 | CCSc1ccnc(C[S+]([O-])c2nc3ccccc3n2C(=O)Oc2ccccc2)c1C (stereo not given) | 1.5e-06 | 5 | 20 | 
27 | CCSc1ccnc(C[S+]([O-])c2nc3ccccc3n2COC(C)=O)c1C (stereo not given) | 3e-07 | 2 | 400 | 
28 | CC(OC(=O)C(C)(C)C)n1c([S+]([O-])Cc2ccccn2)nc2ccccc21 (stereo in doubt; 30a) |  |  |  | ID50 (Oryctolagus cuniculus [9]): inactive; inhibition [7]: 32%
29 | Cn1c([S+]([O-])Cc2ccccn2)nc2ccccc21 (stereo not given) | 0.001 |  |  | inhibition [10]: 18%; ED50 [6]: inactive
30 | COc1c(C)cnc(C[S+]([O-])c2nc3ccccc3n2COC(C)=O)c1C (stereo not given) | 2e-07 | 1 | 500 | 
31 | [O-][S+](Cc1ccccn1)c1nc2ccccc2[nH]1 (stereo not given) [TIMOPRAZOLE] | 2e-05 | 4 |  | inhibition [10]: 27%; ED50 (Rattus norvegicus): 2.5 mg/kg
32 | CC(=O)OC(C)n1c([S+]([O-])Cc2ccccn2)nc2ccccc21 (stereo in doubt; 18b) |  |  |  | ID50 (Oryctolagus cuniculus [9]): inactive
33 | CCSc1ccnc(C[S+]([O-])c2nc3ccccc3n2C(=O)OCCCl)c1C (stereo not given) | 2e-06 |  | 10 | inhibition [5]: 40%
34 | CCCCCCCCOC(=O)n1c([S+]([O-])Cc2nccc(SCC)c2C)nc2ccccc21 (stereo not given) | 1e-05 |  |  | 
35 | CC(=O)OC(C)n1c([S+]([O-])Cc2ccccn2)nc2ccccc21 (stereo in doubt; 18a) |  |  |  | ID50 (Oryctolagus cuniculus [9]): inactive
36 | CCOC(C)n1c([S+]([O-])Cc2ncc(C)c(OC)c2C)nc2ccccc21 (stereo not given) | 1e-06 | 1 | 1500 | 
37 | COc1c(C)cnc(C[S+]([O-])c2nc3ccccc3n2CCN2CCOCC2)c1C (stereo not given) | 7e-05 |  | 1000 | ED50 [6]: inactive
38 | CCSc1ccnc(C[S+]([O-])c2nc3ccccc3n2COC)c1C (stereo not given) |  |  |  | ID50 (Oryctolagus cuniculus [1]; Stomach): inactive; ED50 [6]: inactive
39 | CC(OC(=O)C(C)(C)C)n1c([S+]([O-])Cc2ccccn2)nc2ccccc21 (stereo in doubt; 30b) [listing 2 of 2 here] |  |  |  | inhibition [7]: 40%
40 | CCSc1ccnc(C[S+]([O-])c2nc3ccccc3n2C(C)OC(C)=O)c1C (stereo in doubt; 19a) |  | 2 |  | 
41 | CCSc1ccnc(C[S+]([O-])c2nc3ccccc3n2C(=O)OCc2ccc([N+](=O)[O-])cc2)c1C (stereo not given) | 1.5e-06 |  | 20 | inhibition [5]: 44%
42 | CCSc1ccnc(CSc2nc3ccccc3n2CC2CO2)c1C (stereo not given) | 8e-05 |  |  | ED50 [6]: inactive
43 | CCSc1ccnc(C[S+]([O-])c2nc3ccccc3n2C(=O)OCc2ccccc2)c1C (stereo not given) | 1.5e-06 |  | 20 | inhibition [5]: 40%
44 | CC(OC(=O)c1ccccc1)n1c([S+]([O-])Cc2ccccn2)nc2ccccc21 (stereo in doubt; 29a) [listing 2 of 2 here] | 4e-05 |  | 400 | 
45 | c1ccc(CSc2nc3ccccc3n2CN2CCOCC2)nc1 |  |  |  | ID50 (Oryctolagus cuniculus [3]): inactive; ED50 [6]: inactive
46 | CCSc1ccnc(C[S+]([O-])c2nc3ccccc3n2C(=O)OC(C)(C)C(Cl)(Cl)Cl)c1C (stereo not given) | 5e-05 |  | 10 | ED50 [11]: inactive
47 | CCSc1ccnc(C[S+]([O-])c2nc3ccccc3n2COC(=O)C(C)(C)C)c1C (stereo not given) | 5e-06 | 5 |  | inhibition [12]: 30%

— ChEMBL document CHEMBL1125618, “Studies on (H(+)-K+)-ATPase inhibitors of gastric acid secretion. Prodrugs of 2-[(2-pyridinylmethyl)sulfinyl]benzimidazole proton-pump inhibitors” (J Med Chem, 1991)
